In ChEMBL document CHEMBL1212774, “In vitro activity of fosfomycin against blaKPC-containing Klebsiella pneumoniae isolates, including those nonsusceptible to tigecycline and/or colistin” (2010):

Key:
Format in all cases: functional
Klebsiella pneumoniae [1] = experiment: Antimicrobial activity against Klebsiella pneumoniae isolate KpKPC expressing multidrug-resistant blaKPC gene assessed as susceptible isolates by Etest
Procedure, shortened: (§1)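 Etest of fosfomycin MICs, with MICs rounded up to the next doubling concentration (e.g., 48 to 64 μg/ml). E. coli ATCC 25922 and P. aeruginosa ATCC 27853 included as controls. Isolates categorised as susceptible or resistant.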

Klebsiella pneumoniae [2] = experiment: Antimicrobial activity against Klebsiella pneumoniae isolate KpKPC expressing multidrug-resistant blaKPC gene assessed as resistant isolates by Etest; procedure, shortened: as §1
Klebsiella pneumoniae [3] = experiment: Antimicrobial activity against Klebsiella pneumoniae isolate KpKPC expressing multidrug-resistant blaKPC gene assessed as susceptible isolates by disk diffusion method
Procedure, shortened: (§2)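 Fosfomycin disk diffusion with inhibition zone diameters read in mm and interpreted as susceptible, intermediate or resistant. E. coli ATCC 25922 and P. aeruginosa ATCC 27853 run as controls.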

Klebsiella pneumoniae [4] = experiment: Antimicrobial activity against Klebsiella pneumoniae isolate KpKPC expressing multidrug-resistant blaKPC gene assessed as resistant isolates by disk diffusion method; procedure, shortened: as §2

C[C@@H]1O[C@@H]1P(=O)(O)O [FOSFOMYCIN]
Activity (Klebsiella pneumoniae [1]): 61.8% | Activity (Klebsiella pneumoniae [2]): 14.7% | Activity (Klebsiella pneumoniae [3]): 63.2% | Activity (Klebsiella pneumoniae [4]): 2.9%
